Columns and labels:
Rattus norvegicus [1] = test: Compound administered orally at a dose of 1 mg/kg was evaluated for salidiuretic activity measured as sodium ion excretion in Rat; settings: in vivo, po
Canis familiaris [2] = test: Compound administered intravenously at a dose of 5 mg/kg was evaluated for salidiuretic activity measured as sodium ion excretion in Dog; Value ranges from 600-799; assay type: ADME, organism-based, Canis lupus familiaris, Urine; design: dose 5 mg/kg, route intravenous; unit not given beside the values; settings: in vivo, iv
Outline: (§1)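 Conditioned female mongrel dogs, postabsorptive, water-loaded (500 mL po) 1 h before sodium pentobarbital anesthesia (30 mg/kg iv). Bladder catheter; creatinine 4 g sc; phosphate–mannitol buffer pH 7.4 infused (3.0 mL/min) throughout. […] Urine Na+ measured; response scored 0–6.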

Rattus norvegicus [3] = test: Evaluated for salidiuretic activity measured as sodium ion excretion in Rat, administered orally at a dose of 50 mg/kg; assay type: functional, Urine; design: unit not given beside the values; settings: route oral
Outline: (§2)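 Female Charles-River rats (150–170 g), overnight on sugar diet with water ad libitum. Compound dissolved in DMF, diluted with water containing Tween 80 (final 4% DMF), given po in 5.0 mL; concurrent vehicle placebo. Three rats per metabolism cage; 0–5 h urine analysed for Na+, K+, Cl-. Values: mequiv × 100 per cage, geometric means of three cages per dose; scored 0–6 by Na+.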

[4] = Evaluated for salidiuretic activity measured as sodium ion excretion in Rat, administered orally at a dose of 16.5 mg/kg; assay type: organism-based; design: dose 16.5 mg/kg; settings: Urine
Outline: as §2

[5] = Compound administered orally at a dose of 5 mg/kg was evaluated for salidiuretic activity measured as sodium ion excretion in Rat; assay type: organism-based; design: dose 5 mg/kg; settings: Urine
Outline: as §2

Rattus norvegicus [6] = test: Compound administered orally at a dose of 81 mg/kg was evaluated for salidiuretic activity measured as sodium ion excretion in Rat; assay type: ADME, organism-based, Urine; design: dose 81 mg/kg, route oral; unit not given beside the values; settings: in vivo, po
Outline: as §2

Canis familiaris [7] = test: Compound administered intravenously was evaluated for salidiuretic activity measured as sodium ion excretion in Dog; Value ranges from 400-599; assay type: ADME, organism-based, Canis lupus familiaris, Urine; settings: in vivo, iv
Outline: as §1

Canis familiaris [8] = test: Compound administered intravenously was evaluated for salidiuretic activity measured as sodium ion excretion in Dog; assay type: ADME, organism-based, Canis lupus familiaris, Urine; design: unit not given beside the values; settings: in vivo, iv
Outline: as §1

Canis familiaris [9] = test: Compound administered intravenously was evaluated for salidiuretic activity measured as sodium ion excretion in Dog; Value ranges from 600-799; assay type: ADME, organism-based, Canis lupus familiaris, Urine; settings: in vivo, iv
Outline: as §1

Canis familiaris [10] = test: Compound administered intravenously at a dose of 5 mg/kg was evaluated for salidiuretic activity measured as sodium ion excretion in Dog; Value ranges from 400-599; assay type: ADME, organism-based, Canis lupus familiaris, Urine; design: dose 5 mg/kg, route intravenous; settings: in vivo, iv
Outline: as §1

Canis familiaris [11] = test: Compound administered intravenously at a dose of 5 mg/kg was evaluated for salidiuretic activity measured as sodium ion excretion in Dog; Value ranges from 600- 799; assay type: ADME, organism-based, Canis lupus familiaris, Urine; design: dose 5 mg/kg, route intravenous; settings: in vivo, iv
Outline: as §1

Canis familiaris [12] = test: Compound administered intravenously at a dose of 5 mg/kg was evaluated for salidiuretic activity measured as sodium ion excretion in Dog; Value ranges from 0-99; assay type: ADME, organism-based, Canis lupus familiaris, Urine; design: dose 5 mg/kg, route intravenous; settings: in vivo, iv
Outline: as §1

| Compound | Diuretic activity (Rattus norvegicus [3]) | Diuretic activity [4] | Diuretic activity [5] | Diuretic activity (Rattus norvegicus [6]) | other results |
| --- | --- | --- | --- | --- | --- |
| CC(C)c1cc(I)c(O)c(CN)c1.Cl | 3.6 | 3.3 | 2.6 | – | Diuretic activity (Rattus norvegicus [1]): 0.7; Diuretic activity (Canis familiaris [2]): 600 |
| C=CCc1cc(CN)c(O)c(OC)c1.Cl | 2.4 | 1.4 | 0.5 | 2.9 | Diuretic activity (Canis familiaris [2]): 600 |
| Cl.NCc1cc(C2CCCCC2)cc(Cl)c1O | – | – | – | – | Diuretic activity (Canis familiaris [7]): 400 |
| Br.Cc1c(C)c(Cl)c(Cl)c(CN)c1O | – | – | – | – | Diuretic activity (Canis familiaris [8]): > 900 |
| Cc1c(Cl)cc(I)c(O)c1CN.Cl | 2.4 | 1.4 | 0.5 | 2.9 | Diuretic activity (Canis familiaris [2]): 600 |
| Cc1c(Cl)cc(Cl)c(O)c1CN.Cl | – | – | – | – | Diuretic activity (Canis familiaris [8]): > 900 |
| Cc1cc(C(C)(C)C)cc(CN)c1O.Cl | – | – | – | – | Diuretic activity (Canis familiaris [9]): 600 |
| Cl.NCc1c(O)cc(Cl)c(Cl)c1Cl | 3.3 | 2.7 | 1.4 | – | Diuretic activity (Canis familiaris [10]): 400 |
| Cc1c(Cl)c(C)c(CN)c(O)c1Br.Cl | – | – | – | – | Diuretic activity (Canis familiaris [8]): > 900 |
| CCCc1cc(I)c(O)c(CN)c1.Cl | 1.8 | 0.6 | 0.4 | 2.4 | Diuretic activity (Canis familiaris [11]): 600 |
| Cc1c(C)c(Cl)c(O)c(CN)c1C.Cl | – | – | – | – | Diuretic activity (Canis familiaris [9]): 600 |
| CCC(C)(C)c1cc(Cl)c(O)c(CN)c1.Cl | 2.4 | 1.4 | 0.5 | 2.9 | Diuretic activity (Canis familiaris [2]): 600 |
| CCc1c(Cl)cc(CN)c(O)c1Cl.Cl | 1.8 | 0.6 | 0.4 | 2.4 | Diuretic activity (Canis familiaris [10]): 400 |
| CC(C)(C)c1ccc(O)c(CN)c1.Cl | 1.2 | 0.5 | 0.3 | 1.5 | Diuretic activity (Canis familiaris [12]): 0 |
| COc1c(Cl)c(OC)c(CN)c(O)c1Br.Cl | 3.6 | 3.3 | 2.6 | – | Diuretic activity (Rattus norvegicus [1]): 0.7; Diuretic activity (Canis familiaris [2]): 600 |
| Cc1c(C)c(Cl)c(C)c(CN)c1O.Cl | – | – | – | – | Diuretic activity (Canis familiaris [9]): 600 |
| Cc1cc(Cl)c(O)c(CN)c1C.Cl | 2.4 | 1.4 | 0.5 | 2.9 | Diuretic activity (Canis familiaris [10]): 400 |
